Assay results published in ChEMBL document CHEMBL4304834, “3-Amino-chromanes and Tetrahydroquinolines as Selective 5-HT2B, 5-HT7, or σ1 Receptor Ligands” (ACS Med Chem Lett, 2019).
The source made the active and inactive calls. The rule behind the calls is not given here.

How the values were obtained:
[1] = system: 661W; test: Cytoprotective activity in mouse 661W cells assessed as reduction in tBHP-induced ROS level at 20 to 50 uM after 2 hrs by […] fluorescent microscopic analysis; assay type: functional, cell-based
In short: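 661W cells seeded on coverslips for 18 h, then exposed 2 h to 55 μM tBHP with or without test agent or (+)-pentazocine. ROS are detected with CellROX green dye by epifluorescence, with DAPI marking nuclei. Fluorescence intensity is quantified as mean ± SD from three independent experiments, each run in duplicate.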

[2] = system: 661W; test: Cytoprotective activity in mouse 661W cells assessed as inhibition of t-BHP induced oxidative stress by measuring increase in cell viability at 50 to 100 uM after 24 hrs by MTT assay (Rvb < 50%); assay type: functional, cell-based
[3] = molecular target: 5-hydroxytryptamine receptor 7 (Homo sapiens, UniProt P34969); test: Displacement of [3H]-LSD from human recombinant 5-HT7 receptor expressed in stable HEK cells after 90 mins by microbeta scintillation counting method; assay type: cell-based; details: read-out: pKi (converted)
In short: (§1)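 Run by NIMH Psychoactive Drug Screening Program. Otherwise, competition binding curves are generated and pKi is taken from a sigmoidal curve fit. Data are either triplicate measurements within one experiment, with the error from the fit, or the mean of repeated experiments, each run in triplicate.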

[4] = molecular target: Sigma non-opioid intracellular receptor 1 (Homo sapiens, UniProt Q99720); test: Displacement of [3H]-Pentazocine from human recombinant sigma1 receptor expressed in HEKT cells after 90 mins by microbeta scintillation counting method; assay type: cell-based
[5] = molecular target: T1, 5-hydroxytryptamine receptor 2B (Homo sapiens, UniProt P41595); test: Displacement of [3H]-LSD from human recombinant 5-HT2B receptor stably expressed in HEK cells after 90 mins by microbeta scintillation counting method; assay type: cell-based; in short: as §1
[6] = molecular target: T2, 5-hydroxytryptamine receptor 1A (Homo sapiens, UniProt P08908); test: Displacement of [3H]-Way100635 from human recombinant 5-HT1A expressed in stable CHO cells after 90 mins by microbeta scintillation counting method; assay type: cell-based; details: read-out: pKi (converted); in short: as §1
T2 sequence (P08908 whole entry): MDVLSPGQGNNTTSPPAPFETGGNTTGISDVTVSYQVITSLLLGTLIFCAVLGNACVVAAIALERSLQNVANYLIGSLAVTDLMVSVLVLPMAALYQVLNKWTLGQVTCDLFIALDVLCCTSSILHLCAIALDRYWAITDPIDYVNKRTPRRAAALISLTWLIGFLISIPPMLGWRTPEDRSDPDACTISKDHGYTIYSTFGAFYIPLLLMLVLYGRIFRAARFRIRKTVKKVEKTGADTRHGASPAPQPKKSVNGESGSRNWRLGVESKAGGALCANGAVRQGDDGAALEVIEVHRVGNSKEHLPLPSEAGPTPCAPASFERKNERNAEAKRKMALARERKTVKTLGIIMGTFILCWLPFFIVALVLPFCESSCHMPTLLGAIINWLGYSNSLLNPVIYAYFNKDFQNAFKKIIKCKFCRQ

[7] = molecular target: T3, Sigma intracellular receptor 2 (Homo sapiens, UniProt Q5BJF2); test: Displacement of […] from human recombinant sigma2 receptor expressed in HEKT cells after 90 mins by microbeta scintillation counting method; assay type: cell-based; in short: as §1
[8] = molecular target: T1, 5-hydroxytryptamine receptor 2B; test: Displacement of [3H]-LSD from human recombinant 5-HT2B receptor stably expressed in HEK cells at 10 uM after 90 mins by microbeta scintillation counting method relative to control; assay type: cell-based
In short: (§2)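 Radioligand binding run by the NIMH Psychoactive Drug Screening Program. […] Otherwise Ki comes from sigmoidal curve fits of triplicate measurements in a single experiment, or is averaged over repeated experiments each run in triplicate.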

[9] = molecular target: T3, Sigma intracellular receptor 2; test: Displacement of […] from human recombinant sigma2 receptor expressed in HEKT cells at 10 uM after 90 mins by microbeta scintillation counting method relative to control; assay type: cell-based; in short: as §2
[10] = species on record: Homo sapiens; test: Selectivity index, ratio of Ki for human recombinant 5-HT2B receptor to Ki for human recombinant sigma1 receptor
[11] = species on record: Homo sapiens; test: Selectivity index, ratio of Ki for human recombinant sigma2 receptor to Ki for human recombinant sigma1 receptor
In short: (§3)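 Both Ki values in each ratio come from NIMH Psychoactive Drug Screening Program radioligand binding. […] Other targets were given full binding curves, measured in triplicate, and Ki was taken from a sigmoidal curve fit. Some values were repeated in duplicate or triplicate independent experiments.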

[12] = species on record: Homo sapiens; test: Selectivity index, ratio of Ki for human recombinant sigma2 receptor to Ki for human recombinant 5-HT2B receptor; in short: as §3

T3 sequence (Q5BJF2 whole entry): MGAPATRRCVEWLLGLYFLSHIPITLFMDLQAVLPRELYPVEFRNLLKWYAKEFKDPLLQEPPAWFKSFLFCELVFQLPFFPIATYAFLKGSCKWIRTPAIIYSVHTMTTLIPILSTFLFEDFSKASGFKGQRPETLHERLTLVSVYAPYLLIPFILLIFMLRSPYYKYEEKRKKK
Sequence of 5-hydroxytryptamine receptor 7 (P34969 whole entry): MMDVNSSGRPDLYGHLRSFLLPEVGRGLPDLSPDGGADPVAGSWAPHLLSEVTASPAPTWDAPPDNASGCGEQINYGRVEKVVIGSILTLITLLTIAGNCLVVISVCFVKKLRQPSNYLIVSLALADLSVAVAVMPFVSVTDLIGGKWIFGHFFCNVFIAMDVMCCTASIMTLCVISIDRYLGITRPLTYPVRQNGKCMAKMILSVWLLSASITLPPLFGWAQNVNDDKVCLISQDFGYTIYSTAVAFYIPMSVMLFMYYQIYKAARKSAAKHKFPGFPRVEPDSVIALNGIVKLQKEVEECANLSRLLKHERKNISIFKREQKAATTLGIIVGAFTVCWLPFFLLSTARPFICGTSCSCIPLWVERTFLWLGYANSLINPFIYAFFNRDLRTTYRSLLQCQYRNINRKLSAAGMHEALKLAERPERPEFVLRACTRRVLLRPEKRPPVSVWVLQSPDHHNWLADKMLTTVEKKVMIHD
Sequence of Sigma non-opioid intracellular receptor 1 (Q99720 whole entry): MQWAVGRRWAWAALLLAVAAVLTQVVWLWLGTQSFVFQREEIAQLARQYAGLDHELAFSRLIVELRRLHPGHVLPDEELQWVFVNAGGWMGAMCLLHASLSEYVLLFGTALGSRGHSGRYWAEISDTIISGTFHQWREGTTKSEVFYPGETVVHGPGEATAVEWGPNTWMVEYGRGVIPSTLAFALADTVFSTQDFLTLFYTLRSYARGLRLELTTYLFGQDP
T1 sequence (P41595 whole entry): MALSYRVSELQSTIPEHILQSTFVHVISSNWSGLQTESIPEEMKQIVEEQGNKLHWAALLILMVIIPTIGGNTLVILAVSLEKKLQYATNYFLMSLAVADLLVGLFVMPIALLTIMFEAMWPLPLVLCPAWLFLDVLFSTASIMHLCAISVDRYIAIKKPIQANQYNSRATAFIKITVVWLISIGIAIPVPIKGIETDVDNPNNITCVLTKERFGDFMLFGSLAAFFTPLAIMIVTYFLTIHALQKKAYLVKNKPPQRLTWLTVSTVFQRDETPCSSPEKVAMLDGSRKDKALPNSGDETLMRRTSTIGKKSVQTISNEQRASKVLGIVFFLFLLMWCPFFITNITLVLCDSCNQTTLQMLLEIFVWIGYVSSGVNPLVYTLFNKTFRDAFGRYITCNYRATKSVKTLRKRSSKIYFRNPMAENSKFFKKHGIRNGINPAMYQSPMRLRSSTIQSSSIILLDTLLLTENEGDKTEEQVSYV

| SMILES | Ki [3] | Ki ([4]; read-out: pKi (converted)) | Ki ([5]; read-out: pKi (converted)) | Ki [6] | Ki [7] | other results |
| --- | --- | --- | --- | --- | --- | --- |
| CC(C)=CCN1CC[C@]2(C)c3cc(O)ccc3C[C@H]1[C@H]2C | – | – | – | – | – | inhibition [1]: Active; Activity [2]: Active |
| C[C@@]12COc3c(-c4ccccc4)cccc3[C@@H]1CCN2 (racemic) | 23.4 nM | 39.8 nM | 158 nM | 200 nM | 126 nM | – |
| CC(=O)N1CC[C@H]2c3cccc(-c4ccccc4)c3OC[C@]21C (racemic) | – | – | 501 nM | – | 1260 nM | – |
| CC(=O)N1CC[C@H]2c3ccccc3N(c3ccccc3)C[C@]21C (racemic) | – | – | > 10000 nM | – | 1260 nM | inhibition [8]: < 50% |
| Cc1cc(C)c2c(c1)OC[C@@]1(C)NCC[C@@H]21 (racemic) | 1260 nM | 63.1 nM | 79.4 nM | – | 316 nM | – |
| CC[C@H]1c2cc(OC)ccc2OC[C@@]1(C)N (racemic) | – | 398 nM | 251 nM | 2510 nM | > 10000 nM | inhibition [9]: < 50% |
| CN1CC[C@H]2c3ccccc3N(c3ccccc3)C[C@]21C (racemic) | 2.69 nM | 162 nM | 200 nM | 200 nM | 158 nM | – |
| C[C@@]12COc3c(Br)cccc3[C@@H]1CCN2 (racemic) | 398 nM | 501 nM | 20 nM | 1000 nM | 631 nM | – |
| CC(=O)N1CC[C@H]2c3ccc(O)cc3OC[C@]21C (racemic) | – | > 10000 nM | > 10000 nM | – | > 10000 nM | inhibition [8]: < 50%; inhibition [9]: < 50% |
| CN1CC[C@H]2c3cccc(-c4ccccc4)c3OC[C@]21C (racemic) | 20 nM | 50.1 nM | 251 nM | 200 nM | 316 nM | – |
| Cc1ccc(N2C[C@@]3(C)NCC[C@H]3c3cc(C)ccc32)cc1 (racemic) | 200 nM | 251 nM | 316 nM | – | 316 nM | – |
| CC[C@H]1c2c(ccc3ccccc23)OC[C@@]1(C)N (racemic) | 692 nM | 1000 nM | – | 316 nM | 2000 nM | Ki ([5]; read-out: Ki): 20 nM |
| CC[C@H]1c2cc(-c3ccccc3)ccc2OC[C@@]1(C)N (racemic) | – | – | 126 nM | 2000 nM | 316 nM | Ratio Ki [10]: 10; Ki ([4]; read-out: Ki): 16 nM; Ratio Ki [11]: > 200 |
| C[C@@]12COc3cc(O)ccc3[C@@H]1CCN2 (racemic) | – | > 10000 nM | > 10000 nM | – | 1000 nM | inhibition [8]: < 50% |
| COc1ccc2c(c1)[C@@H]1CCN[C@]1(C)CO2 (racemic) | 200 nM | 126 nM | 631 nM | – | 3160 nM | – |
| CN1CC[C@H]2c3ccc(O)cc3OC[C@]21C (racemic) | – | 50.1 nM | 1000 nM | – | 3980 nM | – |
| CC[C@H]1c2ccc(O)cc2OC[C@@]1(C)N (racemic) | – | > 10000 nM | > 10000 nM | – | > 10000 nM | inhibition [8]: < 50%; inhibition [9]: < 50% |
| CC[C@H]1c2ccc3ccccc3c2OC[C@@]1(C)N (racemic) | 1000 nM | 3160 nM | – | 2510 nM | 316 nM | Ki ([5]; read-out: Ki): 3.5 nM; Ratio Ki [12]: 150 |
| C[C@@]12COc3cc(OCc4ccccc4)ccc3[C@@H]1CCN2 (racemic) | – | 7.94 nM | 126 nM | – | 100 nM | – |
| C[C@@]12COc3ccc(-c4ccccc4)cc3[C@@H]1CCN2 (racemic) | 1000 nM | 12.6 nM | 251 nM | – | 79.4 nM | – |
| C[C@@]12CN(c3ccc(Br)cc3)c3ccc(Br)cc3[C@@H]1CCN2 (racemic) | 200 nM | 158 nM | 316 nM | – | 79.4 nM | – |
